Measured values taken from ChEMBL document CHEMBL3734694, “Design, synthesis, and anticancer evaluation of long-chain alkoxylated mono-carbonyl analogues of curcumin” (Eur J Med Chem, 2015).
≈ marks a conversion by molar mass, not a printed value. Calls of active or inactive are those of the source. The rule behind the calls is not given here.

Experiments:
CT26 [1] = assay: Cytotoxicity against mouse CT26 cells assessed as inhibition of cell proliferation incubated for 72 hrs by MTS assay; assay type: functional, cell-based; conditions: CT26, 72 h
Outline: (§1)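 Cells in RPMI-1640 with 10% heat-inactivated FBS at 37°C, 5% CO2. Seeded at 4000 cells/well in triplicate and attached overnight. Exposed to various concentrations for 72 h. MTS added for a further 4 h; absorbance at 490 nm. IC50 = concentration for 50% growth inhibition, as mean ± SEM of three independent tests.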

[2] = Cytotoxicity against human MGC803 cells assessed as inhibition of cell proliferation at 10 uM incubated for 72 hrs by MTS assay; assay type: functional; conditions: MGC-803, 72 h
Outline: (§2)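 Single-concentration MTS screen at 10 μM. Cells in RPMI-1640 with 10% FBS, seeded at 4000 cells/well in triplicate, attached overnight, then exposed for 72 h at 37°C, 5% CO2. MTS for 4 h; absorbance 490 nm. Reported as % inhibition.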

SGC-7901 [3] = assay: Induction of apoptosis in human SGC7901 cells assessed as decrease in procaspase-3 fragments at 2.5 to 10 uM incubated for 24 hrs by immunoblotting; assay type: functional, cell-based
Outline: (§3)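 SGC7901 cells treated 24 h at 2.5, 5 or 10 μM. Lysed on ice for 30 min; 60 µg protein run on 10% SDS-PAGE and transferred to PVDF. Blocked in 5% milk. Primary antibodies (cleaved PARP, pro-caspase-3, Bcl-2) overnight at 4°C, HRP secondary 1:300 for 1 h at room temperature. ECL detection. Three experiments.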

[4] = Cytotoxicity against human SW620 cells assessed as inhibition of cell proliferation incubated for 72 hrs by MTS assay; assay type: functional, cell-based; conditions: SW-620, 72 h; outline: as §1
SGC-7901 [5] = assay: Induction of apoptosis in human SGC7901 cells assessed as increase in cleaved PARP incubated for 24 hrs by immunoblotting; assay type: functional, cell-based; outline: as §3
[6] = Solubility of compound in water
CT26 [7] = assay: Cytotoxicity against mouse CT26 cells at 10 uM assessed as inhibition of cell proliferation incubated for 72 hrs by MTS assay; assay type: functional; conditions: CT26, 72 h; outline: as §2
[8] = Cytotoxicity against human SW620 cells assessed as inhibition of cell proliferation at 10 uM incubated for 72 hrs by MTS assay; assay type: functional; conditions: SW-620, 72 h; outline: as §2
[9] = Cytotoxicity against human SGC7901 cells assessed as inhibition of cell proliferation at 10 uM incubated for 72 hrs by MTS assay; assay type: functional; conditions: SGC-7901, 72 h; outline: as §2
SGC-7901 [10] = assay: Induction of apoptosis in human SGC7901 cells assessed as decrease in BCL2 expression at 2.5 to 10 uM incubated for 24 hrs by immunoblotting; assay type: functional, cell-based; outline: as §3
[11] = Cytotoxicity against human GES-1 cells assessed as inhibition of cell proliferation incubated for 72 hrs by MTS assay; assay type: functional, cell-based; conditions: GES1, 72 h; outline: as §1
[12] = Cytotoxicity against human MGC803 cells assessed as inhibition of cell proliferation incubated for 72 hrs by MTS assay; assay type: functional, cell-based; conditions: MGC-803, 72 h; outline: as §1
[13] = Cytotoxicity against human SGC7901 cells assessed as inhibition of cell proliferation incubated for 72 hrs by MTS assay; assay type: functional, cell-based; conditions: SGC-7901, 72 h; outline: as §1
SGC-7901 [14] = assay: Induction of apoptosis in human SGC7901 cells assessed as necrotic cells and late apoptotic cells incubated for 30 hrs by PI and Annexin V-FITC-based flow cytometric analysis; assay type: functional, cell-based
Outline: (§4)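 SGC7901 cells grown to 80% confluency in 6-well plates, then treated 30 h with 2.5, 5 or 10 μM. DMSO negative control. Cells washed in ice-cold PBS and stained with FITC-Annexin V and PI in binding buffer. Read by flow cytometry: UR = necrotic/late apoptotic, LR = early apoptotic. Three separate experiments.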

[15] = Antitumor activity against human SGC7901 cells xenografted in nude mouse at 100 mg/kg, po qd for 23 days; assay type: functional; conditions: SGC-7901, po, 552 h
Outline: (§5)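 SGC7901 xenograft: female nude mice, 8 weeks old, given 10 million cells s.c. At about 40 mm³, randomized to 0.5% CMCNA vehicle or oral daily doses for 23 consecutive days. Calipers every 2 days; volume = π/6 × large diameter × (small diameter)². %ΔT/ΔC determined. Tumours weighed after sacrifice on the final day. Mean ± SEM; Student's t-test.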

SGC-7901 [16] = assay: Induction of apoptosis in human SGC7901 at 10 uM incubated for 30 hrs by PI and Annexin V-FITC-based flow cytometric analysis; assay type: functional; outline: as §4
Mus musculus [17] = assay: Toxicity in po dosed nude mouse xenografted with human SGC7901 cells assessed as drug tolerability by measuring clinical parameters at 50 and 100 mg/kg, po qd for 23 days; assay type: organism-based, SGC-7901; conditions: in vivo, 552 h
Outline: (§6)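 Female nude mice (8 weeks) bearing s.c. SGC7901 tumours (10 million cells injected) of about 40 mm³. Given 0.5% CMCNA vehicle or 50 or 100 mg/kg/day orally for 23 consecutive days. Observed daily. Body weights monitored for the duration of the study.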

SGC-7901 [18] = assay: Antitumor activity against human SGC7901 cells xenografted in po dosed nude mouse assessed as decrease in tumor weight administered as once daily for 23 days; assay type: functional, organism-based; outline: as §5
SGC-7901 [19] = assay: Antitumor activity against human SGC7901 cells xenografted in nude mouse assessed as decrease cell proliferation at 50 and 100 mg/kg, po qd for 23 days by Ki67 staining-based immunohistochemistry; assay type: functional, organism-based
Outline: (§7)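 Female nude mice, eight weeks old, injected s.c. with 10 million SGC7901 cells. At about 40 mm³, randomized to 0.5% CMCNA vehicle or daily oral dosing for 23 consecutive days. Tumour halves fixed in 4% paraformaldehyde. 5 μm sections, citrate antigen retrieval. Primary antibody overnight at 4°C (anti-Ki67 1:50, cleaved caspase-3 1:100), then HRP secondary 1:100 for 2 h at 37°C. DAB stain, hematoxylin counterstain.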

SGC-7901 [20] = assay: Antitumor activity against human SGC7901 cells xenografted in nude mouse assessed as increase in cleaved caspase-3 at 50 and 100 mg/kg, po qd for 23 days by DAB substrate-chromogen staining-based immunohistochemistry; assay type: functional, organism-based; outline: as §7
Mus musculus [21] = assay: Toxicity in po dosed nude mouse xenografted with human SGC7901 cells assessed as loss of body weight at 50 and 100 mg/kg, po qd for 23 days; assay type: organism-based, SGC-7901; conditions: in vivo, 552 h; outline: as §6

SMILES | IC50 (CT26 [1]) [nM] | inhibition at 10 µM [2] [%] | Activity (SGC-7901 [3]) | IC50 [4] [nM] | Activity (SGC-7901 [5]) | solubility [6] [µg/mL] | inhibition at 10 µM (CT26 [7]) [%] | inhibition at 10 µM [8] [%] | inhibition at 10 µM [9] [%] | Activity (SGC-7901 [10]) | IC50 [11] [nM] | IC50 [12] [nM] | IC50 [13] [nM] | Activity (SGC-7901 [14]) | further results
CCN(CC)CCCOc1ccc(/C=C2\CCC/C(=C\c3ccc(OCCCN(CC)CC)c(OC)c3)C2=O)cc1OC | 2060 | 80.4 | Active | 990 | Dose-dependent effect | 21.6 (≈ 36.5 µM) | 91.9 | 82.6 | 78 | Active | 3450 | 1720 | 1700 | Dose-dependent effect | 
COc1cc(/C=C2\CC/C(=C\c3ccc(OCCCn4ccnc4)c(OC)c3)C2=O)ccc1OCCCn1ccnc1 | 360 | 16.3 |  | 950 |  | 3.63 (≈ 6.38 µM) | 101 | 93.5 | 76.8 |  | 7090 | 2460 | 890 |  | 
COc1cc(/C=C/C(=O)/C=C/c2cccc(OC)c2OC)ccc1OCCCN1CCOCC1 | 2380 | 77.6 | Active | 1020 | inactive | 114 (≈ 243 µM) | 88.9 | 82.1 | 73.7 |  | 2770 | 2490 | 1840 | inactive | 
COc1cc(/C=C2\CC/C(=C\c3ccc(OCCCN4CCCCC4)c(OC)c3)C2=O)ccc1OCCCN1CCCCC1 | 180 | 86.6 |  | 390 |  | 4.11 (≈ 6.82 µM) | 91.9 | 83.8 | 84.2 |  | 670 | 680 | 440 |  | 
COc1ccccc1/C=C/C(=O)/C=C/c1ccc(OCCCN2CCOCC2)c(OC)c1 | 2560 | 80.3 | Active | 1220 | Dose-dependent effect | 21.2 (≈ 48.5 µM) | 104 | 105 | 75.3 | Active | 2620 | 2180 | 1910 | Dose-dependent effect | inhibition in vivo at 100 mg/kg [15]: 48%; Activity (SGC-7901 [16]): 50%; Activity (Mus musculus [17]): Non-toxic; inhibition (SGC-7901 [18]): Dose-dependent effect; Activity (SGC-7901 [19]): Active; Activity (SGC-7901 [20]): Active; Activity (Mus musculus [21]): Non-toxic
